Data on 25 compounds can be found in PubChem BioAssay AID624340 (The Scripps Research Institute Molecular Screening Center, 2012).

Values joined by “and” are separate entries in the source; they are usually repeats but may differ in a detail not shown here. Identical values can stand only once. Active and inactive are the calls of the source.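 Rule for the calls: active = IC50 at or below 10 µM; inactive = IC50 above 10 µM.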 Bounds are passed on as bounds.

Sequence of Insulin-degrading enzyme (Homo sapiens) (P14735 whole entry, looked up): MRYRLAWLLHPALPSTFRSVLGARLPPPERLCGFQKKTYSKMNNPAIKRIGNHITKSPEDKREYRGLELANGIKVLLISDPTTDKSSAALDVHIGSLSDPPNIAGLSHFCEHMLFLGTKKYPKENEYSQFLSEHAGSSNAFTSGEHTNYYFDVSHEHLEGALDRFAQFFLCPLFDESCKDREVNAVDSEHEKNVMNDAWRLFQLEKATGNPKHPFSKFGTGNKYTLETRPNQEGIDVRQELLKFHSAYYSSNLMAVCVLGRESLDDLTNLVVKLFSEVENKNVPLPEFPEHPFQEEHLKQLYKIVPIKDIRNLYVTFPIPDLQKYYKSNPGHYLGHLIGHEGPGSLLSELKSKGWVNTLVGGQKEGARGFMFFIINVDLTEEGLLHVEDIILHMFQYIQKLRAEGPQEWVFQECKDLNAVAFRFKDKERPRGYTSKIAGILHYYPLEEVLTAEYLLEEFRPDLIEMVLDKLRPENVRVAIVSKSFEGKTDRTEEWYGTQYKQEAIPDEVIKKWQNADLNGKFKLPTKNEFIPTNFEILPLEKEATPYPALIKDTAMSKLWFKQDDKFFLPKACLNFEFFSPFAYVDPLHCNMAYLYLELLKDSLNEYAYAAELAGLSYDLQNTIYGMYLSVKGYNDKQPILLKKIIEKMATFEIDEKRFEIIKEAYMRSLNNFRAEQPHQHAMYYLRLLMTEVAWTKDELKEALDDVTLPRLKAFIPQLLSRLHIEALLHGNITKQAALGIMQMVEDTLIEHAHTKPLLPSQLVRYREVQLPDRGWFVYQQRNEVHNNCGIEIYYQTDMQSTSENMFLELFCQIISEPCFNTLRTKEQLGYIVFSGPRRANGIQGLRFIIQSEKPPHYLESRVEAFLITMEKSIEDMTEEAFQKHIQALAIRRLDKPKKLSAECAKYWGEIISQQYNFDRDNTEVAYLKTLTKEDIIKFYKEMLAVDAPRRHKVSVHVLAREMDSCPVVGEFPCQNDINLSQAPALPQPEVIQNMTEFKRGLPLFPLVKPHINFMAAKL

The target in the assay is Insulin-degrading enzyme (Homo sapiens) (UniProt P14735). Description: fluorescence artefact check, IDE FRET1 cleavage – biochemical, FRET1 substrate, round 2, artefact control for IDE inhibitor project, late-stage follow-up (AID 624340). The note with it: recombinant WT IDE. Put shortly:
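Assay system: Recombinant WT IDE | Input: 1 nM IDE final | Detection: Fluorescence at 335/385 nm | Times: Kinetic read every 2 min over 2 h, 22 °C | Repeats: Triplicate per concentration | Measure: IC50 from sigmoidal fit of initial-rate percent activity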
A word on the IC50: it is the concentration needed to halve the response being measured. Take `c1coc(Cn2c(SCc3nc4ccccc4[nH]3)nnc2-c2ccco2)c1`: the IC50 is > 100 µM (inactive).
To `O=C(c1ccc(Oc2ccccc2)cc1)N1CCN(C(=O)C2COc3ccccc3O2)CC1` (stereo not given) belongs > 100 µM (inactive).
The same measure for `Cc1ccc(COCc2nnc(SCc3nc4ccccc4[nH]3)n2Cc2ccco2)cc1`: > 100 µM (inactive).
To `COc1ccc(C(=O)N2CCN(C(=O)C3CC(=O)N(c4ccccc4)C3)CC2)cc1OC` (stereo not given) belongs > 100 µM (inactive); to `CCOc1ccc(C(=O)N2CCN(C(=O)C3COc4ccccc4O3)CC2)cc1` (stereo not given), > 100 µM (inactive); to `COc1ccc(C(=O)N2CCN(C(=O)COc3ccc(Cl)cc3)CC2)cc1OC`, > 100 µM (inactive).
On to `COc1cccc(C(=O)N2CCN(C(=O)C3COc4ccccc4O3)CC2)c1` (stereo not given), for which the IC50 entry is “inactive”.
The same measure for `Cc1ccc(-c2nnc(SCc3nc4ccccc4[nH]3)n2Cc2ccco2)cc1`: > 100 µM (inactive); for `COc1ccc(C(=O)N2CCN(C(=O)CCc3c[nH]c4ccccc34)CC2)cc1OC`: > 100 µM (inactive); for `COc1ccc(C(=O)N2CCN(C(=O)COc3ccc(C)cc3)CC2)cc1OC`: > 100 µM (inactive).
To `c1ccc(-c2nnc(SCc3nc4ccccc4[nH]3)n2Cc2ccco2)nc1` belongs > 100 µM (inactive); to `COc1ccc(OCC(=O)N2CCN(C(=O)c3ccc(OC)c(OC)c3)CC2)cc1`, > 100 µM (inactive).
The same measure for `c1coc(Cn2c(SCc3nc4ccccc4[nH]3)nnc2-c2cccs2)c1`: > 100 µM (inactive); for `O=C(c1ccc2nc(C(F)(F)F)[nH]c2c1)N1CCN(C(=O)C2COc3ccccc3O2)CC1` (stereo not given): “inactive”.
Turning to `c1ccc(-c2nnc(SCc3nc4ccccc4[nH]3)n2Cc2ccco2)cc1`, the IC50 was > 100 µM (inactive).
To `Clc1ccc(COCc2nnc(SCc3nc4ccccc4[nH]3)n2Cc2ccco2)cc1` belongs > 100 µM (inactive).
The same measure for `COc1ccc(C(=O)N2CCN(C(=O)C3COc4ccccc4O3)CC2)cc1` (stereo not given): 5.89 µM and > 100 µM (inactive); for `O=C(c1ccc(OCC2CCCO2)cc1)N1CCN(C(=O)C2COc3ccccc3O2)CC1` (stereo not given): > 100 µM (inactive).
The same measure for `c1coc(Cn2c(SCc3nc4ccccc4[nH]3)nnc2-c2cnccn2)c1`: > 100 µM (inactive); for `COc1ccc(C(=O)N2CCN(C(=O)C(c3ccccc3)c3ccccc3)CC2)cc1OC`: > 100 µM (inactive).
Turning to `COc1cc(C(=O)N2CCN(C(=O)C3COc4ccccc4O3)CC2)cc(Cl)c1OC` (stereo not given), the IC50 is > 100 µM (inactive).
The same measure for `COc1ccc(C(=O)N2CCN(C(=O)COc3ccccc3)CC2)cc1OC`: > 100 µM (inactive).
The same measure for `CC(=O)Nc1ccccc1C(=O)N1CCN(C(=O)C2COc3ccccc3O2)CC1` (stereo not given): “inactive”; for `O=C(c1ccc(Oc2ccc(F)cc2)cc1)N1CCN(C(=O)C2COc3ccccc3O2)CC1` (stereo not given): > 100 µM (inactive).
The same measure for `Cc1nc(COc2ccc(C(=O)N3CCN(C(=O)C4COc5ccccc5O4)CC3)cc2)cs1` (stereo not given): > 100 µM (inactive).
